Source: ChEMBL document CHEMBL4382285, “Discovery of Novel Retigabine Derivatives as Potent KCNQ4 and KCNQ5 Channel Agonists with Improved Specificity” (ACS Med Chem Lett, 2019)
pEC50: −log10 of the molar value. Calls of active or inactive are those of the source. The calls are words filed in the database; no cut-off is given here.

Experiments:
Type in all cases: cell-based
[1] = molecular target: Potassium voltage-gated channel subfamily KQT member 2 (Rattus norvegicus) (UniProt O88943); experiment: Activity at rat KCNQ2 expressed in CHOK1 cells assessed as ratio of amplitude of outward current in presence of test compound to amplitude of outward current in absence of test compound at 10 uM at -10 mV by whole cell patch clamp assay
How it was run: (§1)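 CHO-K1 cells expressing the channel, whole-cell voltage clamp, compound at 10 μM. Read-out is the outward current ratio I/I0 with and without compound, taken at −10 mV. I/I0 > 1 counts as activation and < 1 as inhibition. More than four cells per compound.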

[2] = molecular target: T1, Potassium voltage-gated channel subfamily KQT member 4 (Homo sapiens) (UniProt P56696); experiment: Activity at human KCNQ4 expressed in CHOK1 cells assessed as ratio of amplitude of outward current in presence of test compound to amplitude of outward current in absence of test compound at 10 uM at -10 mV by whole cell patch clamp assay; how it was run: as §1
T1 sequence (whole entry): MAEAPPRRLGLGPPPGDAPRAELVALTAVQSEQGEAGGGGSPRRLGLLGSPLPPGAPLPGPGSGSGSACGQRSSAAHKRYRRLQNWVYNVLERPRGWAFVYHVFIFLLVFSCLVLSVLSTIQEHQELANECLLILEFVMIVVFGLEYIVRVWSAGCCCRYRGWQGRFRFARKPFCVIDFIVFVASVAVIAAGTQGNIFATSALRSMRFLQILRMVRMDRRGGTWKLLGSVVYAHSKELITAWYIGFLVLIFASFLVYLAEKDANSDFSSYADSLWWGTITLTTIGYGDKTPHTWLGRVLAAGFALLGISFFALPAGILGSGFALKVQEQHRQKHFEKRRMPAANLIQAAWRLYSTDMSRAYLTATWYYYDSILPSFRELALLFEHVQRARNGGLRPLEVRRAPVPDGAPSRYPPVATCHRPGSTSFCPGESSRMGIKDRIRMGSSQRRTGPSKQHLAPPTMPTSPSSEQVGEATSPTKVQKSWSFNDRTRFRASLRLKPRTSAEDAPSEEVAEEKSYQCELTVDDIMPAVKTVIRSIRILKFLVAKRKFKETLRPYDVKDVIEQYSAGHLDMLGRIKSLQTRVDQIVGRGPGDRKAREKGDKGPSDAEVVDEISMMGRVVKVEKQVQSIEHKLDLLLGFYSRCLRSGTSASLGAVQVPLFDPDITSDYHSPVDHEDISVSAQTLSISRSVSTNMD

[3] = molecular target: T2, Potassium voltage-gated channel subfamily KQT member 5 (Homo sapiens, UniProt Q9NR82); experiment: Activity at human KCNQ5 expressed in CHOK1 cells assessed as ratio of amplitude of outward current in presence of test compound to amplitude of outward current in absence of test compound at 10 uM at -10 mV by whole cell patch clamp assay; how it was run: as §1
[4] = molecular target: T3, Potassium voltage-gated channel subfamily KQT member 4 (Homo sapiens, UniProt P56696); experiment: Agonist activity at human KCNQ4 expressed in CHOK1 cells by whole cell patch clamp assay
T3 sequence (P56696 whole entry): T1 sequence (whole entry)
How it was run: (§2)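 Concentration–response by whole-cell voltage clamp in CHO-K1 cells transiently expressing the homomeric channel. EC50 and Hill coefficient come from fitting outward currents recorded across the tested concentrations.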

[5] = molecular target: T2, Potassium voltage-gated channel subfamily KQT member 5; experiment: Agonist activity at human KCNQ5 expressed in CHOK1 cells by whole cell patch clamp assay; how it was run: as §2
[6] = molecular target: T4, Potassium voltage-gated channel subfamily KQT member 2 (Rattus norvegicus, UniProt O88943); experiment: Agonist activity at rat KCNQ2 expressed in CHOK1 cells by whole cell patch clamp assay; how it was run: as §2
[7] = molecular target: Potassium voltage-gated channel subfamily KQT member 2 (Rattus norvegicus) (UniProt O88943); experiment: Effect on voltage-dependent activation of rat KCNQ2 expressed in CHOK1 cells assessed as negative shift in current activation curve at 10 uM by whole cell patch clamp assay
[8] = molecular target: T1, Potassium voltage-gated channel subfamily KQT member 4 (Homo sapiens); experiment: Effect on voltage-dependent activation of human KCNQ4 expressed in CHOK1 cells assessed as negative shift in current activation curve at 10 uM by whole cell patch clamp assay
[9] = molecular target: Potassium voltage-gated channel subfamily KQT member 2 (Rattus norvegicus) (UniProt O88943); experiment: Inhibition of rat KCNQ2 expressed in CHOK1 cells at 10 uM at -10 mV by whole cell patch clamp assay relative to control; how it was run: as §1
[10] = molecular target: T5, Potassium voltage-gated channel subfamily KQT member 3 (Rattus norvegicus, UniProt O88944); experiment: Agonist activity at rat KCNQ3 expressed in CHOK1 cells assessed as increase in amplitude of outward current at 10 uM by whole cell patch clamp assay relative to control
T5 sequence (O88944 whole entry): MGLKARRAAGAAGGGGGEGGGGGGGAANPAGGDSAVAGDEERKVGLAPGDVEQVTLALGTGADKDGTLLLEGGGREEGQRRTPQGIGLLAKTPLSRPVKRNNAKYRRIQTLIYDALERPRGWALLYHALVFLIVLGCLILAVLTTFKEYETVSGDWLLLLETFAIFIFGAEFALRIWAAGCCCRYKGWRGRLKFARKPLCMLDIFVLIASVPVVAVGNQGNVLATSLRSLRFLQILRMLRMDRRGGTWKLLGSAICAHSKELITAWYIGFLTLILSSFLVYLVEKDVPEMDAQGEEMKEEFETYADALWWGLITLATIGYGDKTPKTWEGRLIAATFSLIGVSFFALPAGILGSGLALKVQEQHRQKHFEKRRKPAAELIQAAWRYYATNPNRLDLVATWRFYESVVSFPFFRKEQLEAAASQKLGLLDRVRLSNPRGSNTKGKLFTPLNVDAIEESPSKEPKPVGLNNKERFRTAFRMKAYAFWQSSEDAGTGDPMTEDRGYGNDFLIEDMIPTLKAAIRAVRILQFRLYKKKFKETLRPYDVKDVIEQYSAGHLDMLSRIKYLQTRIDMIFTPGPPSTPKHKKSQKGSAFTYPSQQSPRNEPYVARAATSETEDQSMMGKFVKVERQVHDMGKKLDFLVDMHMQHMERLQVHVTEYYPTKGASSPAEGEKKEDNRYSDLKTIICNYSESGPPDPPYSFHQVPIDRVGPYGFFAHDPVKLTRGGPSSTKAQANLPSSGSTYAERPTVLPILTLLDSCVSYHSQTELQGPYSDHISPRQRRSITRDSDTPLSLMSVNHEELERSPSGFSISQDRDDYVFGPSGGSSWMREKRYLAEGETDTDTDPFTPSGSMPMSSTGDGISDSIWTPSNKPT
How it was run: (§3)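 Individual KCNQ subtypes and KCNQ2/3 heteromers transfected into CHO cells, whole-cell recording before and after 10 μM compound. Cells held at −80 mV, stepped from −90 to +60 mV in 10 mV increments for 1500 ms, then to −120 mV for 500 ms. Currents compared at −10 and +60 mV.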

[11] = molecular target: Voltage-gated potassium channel, KQT; KCNQ2(Kv7.2)/KCNQ3(Kv7.3) (Homo sapiens, UniProt O43526+O43525); experiment: Agonist activity at KCNQ2/KCNQ3 (unknown origin) expressed in CHOK1 cells assessed as increase in amplitude of outward current at 10 uM by whole cell patch clamp assay relative to control; how it was run: as §3
[12] = molecular target: T4, Potassium voltage-gated channel subfamily KQT member 2; experiment: Activation of rat homomeric KCNQ2 expressed in CHOK1 cells assessed as outward current amplitude up to 30 uM by whole cell patch clamp assay
How it was run: (§4)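 Homomeric KCNQ2 in CHO-K1 cells, whole-cell voltage clamp, compound applied over 1–30 μM. Change in outward current amplitude was read against the pre-drug current, including at 30 μM.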

[13] = molecular target: Potassium voltage-gated channel subfamily KQT member 2 (Rattus norvegicus) (UniProt O88943); experiment: Inhibition of rat homomeric KCNQ2 expressed in CHOK1 cells assessed as effect on outward current amplitude at 30 uM by whole cell patch clamp assay; how it was run: as §4
[14] = molecular target: Potassium voltage-gated channel subfamily KQT member 2 (Rattus norvegicus) (UniProt O88943); experiment: Channel opening activity at rat KCNQ2 expressed in CHOK1 cells at 10 uM at -60 mV by whole cell patch clamp assay
[15] = molecular target: T1, Potassium voltage-gated channel subfamily KQT member 4 (Homo sapiens); experiment: Channel opening activity at human KCNQ4 expressed in CHOK1 cells at 10 uM at -60 mV by whole cell patch clamp assay

T2 sequence (Q9NR82 whole entry): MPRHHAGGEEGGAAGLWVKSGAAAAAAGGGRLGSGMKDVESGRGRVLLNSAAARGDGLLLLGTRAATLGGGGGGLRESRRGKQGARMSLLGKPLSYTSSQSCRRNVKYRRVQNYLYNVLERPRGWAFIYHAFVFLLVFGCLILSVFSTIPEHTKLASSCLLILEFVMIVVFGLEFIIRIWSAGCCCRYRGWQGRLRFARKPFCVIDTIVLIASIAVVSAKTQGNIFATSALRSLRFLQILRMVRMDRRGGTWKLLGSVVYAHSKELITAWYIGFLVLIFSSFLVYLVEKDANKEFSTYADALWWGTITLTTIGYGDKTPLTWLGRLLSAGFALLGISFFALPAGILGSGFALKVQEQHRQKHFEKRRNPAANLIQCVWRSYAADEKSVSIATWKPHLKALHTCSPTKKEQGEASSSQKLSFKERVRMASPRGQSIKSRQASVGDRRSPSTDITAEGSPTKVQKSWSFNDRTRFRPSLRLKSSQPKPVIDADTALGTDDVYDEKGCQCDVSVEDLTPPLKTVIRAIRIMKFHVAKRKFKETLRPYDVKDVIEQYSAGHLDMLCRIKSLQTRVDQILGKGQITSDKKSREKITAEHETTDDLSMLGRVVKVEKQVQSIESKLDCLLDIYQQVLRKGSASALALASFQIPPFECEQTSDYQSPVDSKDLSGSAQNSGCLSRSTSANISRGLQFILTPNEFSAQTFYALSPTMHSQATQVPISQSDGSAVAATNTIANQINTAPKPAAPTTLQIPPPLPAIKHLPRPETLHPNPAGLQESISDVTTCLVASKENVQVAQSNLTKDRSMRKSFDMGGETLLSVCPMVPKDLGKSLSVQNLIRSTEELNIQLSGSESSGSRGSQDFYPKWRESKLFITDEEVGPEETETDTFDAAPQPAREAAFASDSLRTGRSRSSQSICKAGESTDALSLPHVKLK
Potassium voltage-gated channel subfamily KQT member 2 (Rattus norvegicus), sequence (O88943 whole entry): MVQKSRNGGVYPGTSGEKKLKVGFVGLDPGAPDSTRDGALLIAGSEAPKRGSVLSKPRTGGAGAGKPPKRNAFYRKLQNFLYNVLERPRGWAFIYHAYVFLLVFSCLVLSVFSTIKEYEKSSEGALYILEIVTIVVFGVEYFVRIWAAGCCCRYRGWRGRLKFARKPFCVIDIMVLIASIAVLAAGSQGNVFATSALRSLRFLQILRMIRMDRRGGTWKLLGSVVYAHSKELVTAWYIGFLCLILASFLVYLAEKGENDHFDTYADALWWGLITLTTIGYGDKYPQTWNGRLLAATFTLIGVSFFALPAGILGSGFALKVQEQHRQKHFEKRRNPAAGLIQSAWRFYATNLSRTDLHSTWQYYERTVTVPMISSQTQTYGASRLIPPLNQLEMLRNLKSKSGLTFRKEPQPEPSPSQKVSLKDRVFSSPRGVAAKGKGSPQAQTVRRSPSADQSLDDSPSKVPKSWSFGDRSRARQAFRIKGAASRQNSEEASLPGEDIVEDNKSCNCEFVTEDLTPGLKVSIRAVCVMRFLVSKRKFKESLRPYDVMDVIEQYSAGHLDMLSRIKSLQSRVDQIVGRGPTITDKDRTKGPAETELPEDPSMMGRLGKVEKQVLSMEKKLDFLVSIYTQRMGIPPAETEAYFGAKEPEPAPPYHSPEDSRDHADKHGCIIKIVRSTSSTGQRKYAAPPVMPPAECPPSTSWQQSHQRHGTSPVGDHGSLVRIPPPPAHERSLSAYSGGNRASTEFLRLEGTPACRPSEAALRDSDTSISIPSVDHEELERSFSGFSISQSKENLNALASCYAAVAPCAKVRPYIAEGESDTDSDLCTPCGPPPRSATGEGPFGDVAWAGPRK
T4 sequence (O88943 whole entry): as above
Voltage-gated potassium channel, KQT; KCNQ2(Kv7.2)/KCNQ3(Kv7.3), sequence (O43526 whole entry): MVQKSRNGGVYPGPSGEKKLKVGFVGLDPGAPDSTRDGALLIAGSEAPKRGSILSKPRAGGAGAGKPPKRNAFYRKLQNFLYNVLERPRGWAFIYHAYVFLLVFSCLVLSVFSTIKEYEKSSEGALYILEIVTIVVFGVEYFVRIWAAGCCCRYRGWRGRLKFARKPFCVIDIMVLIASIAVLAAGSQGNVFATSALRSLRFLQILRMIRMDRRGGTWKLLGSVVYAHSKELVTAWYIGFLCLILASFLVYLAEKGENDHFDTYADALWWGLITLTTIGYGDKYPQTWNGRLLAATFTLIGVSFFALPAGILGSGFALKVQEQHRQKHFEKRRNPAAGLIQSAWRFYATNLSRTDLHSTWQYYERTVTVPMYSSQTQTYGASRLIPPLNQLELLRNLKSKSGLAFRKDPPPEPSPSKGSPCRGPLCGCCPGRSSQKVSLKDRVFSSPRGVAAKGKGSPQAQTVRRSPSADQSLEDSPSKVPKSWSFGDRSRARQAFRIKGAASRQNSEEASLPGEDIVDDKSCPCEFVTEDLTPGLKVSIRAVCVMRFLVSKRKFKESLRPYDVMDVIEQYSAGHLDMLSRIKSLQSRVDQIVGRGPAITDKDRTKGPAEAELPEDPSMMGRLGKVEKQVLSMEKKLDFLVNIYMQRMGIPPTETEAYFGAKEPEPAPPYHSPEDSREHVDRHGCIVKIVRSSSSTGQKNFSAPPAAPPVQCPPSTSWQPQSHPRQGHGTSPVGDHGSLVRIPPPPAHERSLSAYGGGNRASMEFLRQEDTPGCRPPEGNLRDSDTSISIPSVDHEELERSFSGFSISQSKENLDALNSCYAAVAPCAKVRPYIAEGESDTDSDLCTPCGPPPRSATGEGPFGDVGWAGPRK
Voltage-gated potassium channel, KQT; KCNQ2(Kv7.2)/KCNQ3(Kv7.3), sequence (O43525 whole entry): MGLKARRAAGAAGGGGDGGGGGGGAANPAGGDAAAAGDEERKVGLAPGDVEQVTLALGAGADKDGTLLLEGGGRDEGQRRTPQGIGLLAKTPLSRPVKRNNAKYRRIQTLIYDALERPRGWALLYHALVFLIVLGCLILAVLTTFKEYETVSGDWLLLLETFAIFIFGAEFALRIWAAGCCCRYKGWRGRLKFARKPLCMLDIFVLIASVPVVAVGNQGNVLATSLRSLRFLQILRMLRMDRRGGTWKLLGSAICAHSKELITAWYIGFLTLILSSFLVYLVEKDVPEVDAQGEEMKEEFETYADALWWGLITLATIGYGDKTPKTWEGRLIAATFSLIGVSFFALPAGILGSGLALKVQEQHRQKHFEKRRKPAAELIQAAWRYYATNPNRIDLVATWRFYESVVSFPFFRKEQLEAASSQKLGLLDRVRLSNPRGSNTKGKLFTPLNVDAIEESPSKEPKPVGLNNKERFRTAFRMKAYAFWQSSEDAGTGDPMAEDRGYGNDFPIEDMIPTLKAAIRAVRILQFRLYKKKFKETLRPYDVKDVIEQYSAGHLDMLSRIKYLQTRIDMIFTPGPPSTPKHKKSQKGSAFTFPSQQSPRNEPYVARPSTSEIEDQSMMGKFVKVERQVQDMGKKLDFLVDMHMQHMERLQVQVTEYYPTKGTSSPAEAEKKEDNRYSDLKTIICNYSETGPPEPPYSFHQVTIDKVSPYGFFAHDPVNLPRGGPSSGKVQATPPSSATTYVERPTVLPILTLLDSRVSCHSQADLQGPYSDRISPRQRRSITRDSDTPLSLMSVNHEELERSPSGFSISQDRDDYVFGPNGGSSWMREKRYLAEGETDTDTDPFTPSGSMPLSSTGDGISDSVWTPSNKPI

| Structure (SMILES) | Ratio [1] | Ratio [2] | Ratio [3] | further results |
| --- | --- | --- | --- | --- |
| CCOC(=O)Nc1ccc(N(CC2=CCCCC2)Cc2ccc(F)cc2)cc1NC(=O)OCC | 1.19 | 1.49 | 1.05 | – |
| C#CCN(Cc1ccc(F)cc1)c1ccc(NC(=O)OCc2ccccc2)c(NC(=O)OCc2ccccc2)c1 | 1.25 | 3.02 | 3.57 | – |
| C#CCN(Cc1ccc(F)cc1)c1ccc(NC(=O)OCC)c(NC(=O)OCC=C)c1 | 0.96 | 3.68 | 4.67 | – |
| C/C=C(\C)CN(Cc1ccc(F)cc1)c1ccc(NC(=O)OCC)c(NC(=O)OCC)c1 | 0.85 | 2.36 | 1.28 | – |
| C#CCN(Cc1ccc(F)cc1)c1ccc(NC(=O)OCC)c(NC(=O)OC)c1 | 0.61 | 2.56 | 3.34 | – |
| C#CCN(Cc1ccc(F)cc1)c1ccc(NC(=O)OC)c(NC(=O)OC)c1 | 1.37 | 4.77 | 2.89 | – |
| C#CCN(Cc1ccc(F)cc1)c1ccc(NC(=O)OC2CCCC2)c(NC(=O)OC2CCCC2)c1 | 0.21 | 0.88 | 1.25 | – |
| C/C=C/CN(Cc1ccc(F)cc1)c1ccc(NC(=O)OCC)c(NC(=O)OCC)c1 | 0.87 | 1.85 | 1.36 | – |
| C#CCN(Cc1ccc(F)cc1)c1ccc(NC(=O)OCC)c(NC(=O)OCCC)c1 | 1.07 | 3.95 | 5.81 | – |
| C#CCN(Cc1ccc(F)cc1)c1ccc(NC(=O)OC(C)(C)C)c(NC(=O)OCC)c1 | 1.07 | 7.71 | 4.59 | pEC50 [4]: 5.85; pEC50 [5]: 5.86; pEC50 [6]: < 4.52 |
| C#CCN(Cc1ccc(F)cc1)c1ccc(NC(=O)OC2CCC2)c(NC(=O)OC2CCC2)c1 | 0.26 | 1.21 | 1.33 | – |
| CCOC(=O)Nc1ccc(NCc2ccc(F)cc2)cc1N [EZOGABINE] | 1.6 | – | – | pEC50 [4]: 5.23; pEC50 [5]: 5.46; pEC50 [6]: 5.66; Activity [7]: 20 to 30 mV; Activity [8]: 20 to 30 mV |
| C#CCN(Cc1ccc(F)cc1)c1ccc(NC(=O)OC2CC2)c(NC(=O)OC2CC2)c1 | 0.64 | 1.51 | 2.55 | – |
| C#CCN(Cc1ccc(F)cc1)c1ccc(NC(=O)Oc2ccccc2)c(NC(=O)Oc2ccccc2)c1 | 0.91 | 1.22 | 1.16 | – |
| C#CCN(Cc1ccc(F)cc1)c1ccc(NC(=O)OCC)c(NC(=O)OCC(C)C)c1 | 1.04 | 5.19 | 4.84 | – |
| C#CCN(Cc1ccc(F)cc1)c1ccc(NC(=O)OCCC)c(NC(=O)OCCC)c1 | 0.78 | 2.58 | 2.75 | – |
| CCOC(=O)Nc1ccc(N(CC=C(C)C)Cc2ccc(F)cc2)cc1NC(=O)OCC | 0.66 | 3.63 | 1.37 | – |
| C#CCN(Cc1ccc(F)cc1)c1ccc(NC(=O)OC(C)(C)C)c(NC(=O)OC(C)(C)C)c1 | 1 | 3.05 | 5.32 | pEC50 [4]: 5.69; pEC50 [5]: 5.61; pEC50 [6]: < 4.52 |
| C#CCN(Cc1ccc(F)cc1)c1ccc(NC(=O)OCC)c(NC(=O)OC(C)C)c1 | 0.94 | 5.01 | 5.71 | – |
| C#CCN(Cc1ccc(F)cc1)c1ccc(NC(=O)OCCCC)c(NC(=O)OCCCC)c1 | 0.77 | 2.75 | 4.13 | – |
| C#CCN(Cc1ccc(F)cc1)c1ccc(NC(=O)OCC=C)c(NC(=O)OCC=C)c1 | 0.67 | 2.21 | 5.26 | – |
| C#CCN(Cc1ccc(F)cc1)c1ccc(NC(=O)OCC)c(NC(=O)OCCCC)c1 | 1.06 | 4.16 | 3.62 | – |
| C=CCN(Cc1ccc(F)cc1)c1ccc(NC(=O)OCC)c(NC(=O)OCC)c1 | 0.3 | – | 1.49 | inhibition [9]: 70% |
| C#CCN(Cc1ccc(F)cc1)c1ccc(NC(=O)OCC)c(NC(=O)OCc2ccccc2)c1 | 0.97 | 1.27 | 2.57 | – |
| C#CCN(Cc1ccc(F)cc1)c1ccc(NC(=O)OCC(C)C)c(NC(=O)OCC(C)C)c1 | 0.83 | 1.52 | 1.73 | – |
| CCOC(=O)Nc1ccc(N(CC#Cc2ccccc2)Cc2ccc(F)cc2)cc1NC(=O)OCC | 1.26 | 1.54 | 1.13 | – |
| C#CCN(Cc1ccc(F)cc1)c1ccc(NC(=O)OCC)c(NC(=O)OC(C)(C)C)c1 | 1.16 | 6.37 | 4.58 | pEC50 [4]: 6.11; pEC50 [5]: 5.77; pEC50 [6]: < 4.52; fold change (FC) [10]: 1.5; fold change (FC) [11]: 1.5; Activity [12]: Not Active; inhibition [13]: Active; Activity [7]: inactive; Activity [8]: inactive; Activity [14]: inactive; Activity [15]: inactive |
| C#CCN(Cc1ccc(F)cc1)c1ccc(NC(=O)OC(C)C)c(NC(=O)OC(C)C)c1 | 0.35 | 1.33 | 3.11 | – |
